High-throughput results from PubChem.
Compounds with a hit are over-represented: about 1.9% of the library has one in this group of screens.
M5 PAM: positive allosteric modulators of human muscarinic M5 receptor; P08912; CHO-K1 hM5, Fluo-8 calcium, ACh EC20 PAM; 0% = ACh EC20, 100% = ACh EC100; activation, % at 3 µM; 360,000 tested, 0.3% active;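 active = activation above the run cutoff, the mean activation of all test compounds plus 3 SD, cut at about 18% in these data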
Target sequence (P08912 whole entry, looked up): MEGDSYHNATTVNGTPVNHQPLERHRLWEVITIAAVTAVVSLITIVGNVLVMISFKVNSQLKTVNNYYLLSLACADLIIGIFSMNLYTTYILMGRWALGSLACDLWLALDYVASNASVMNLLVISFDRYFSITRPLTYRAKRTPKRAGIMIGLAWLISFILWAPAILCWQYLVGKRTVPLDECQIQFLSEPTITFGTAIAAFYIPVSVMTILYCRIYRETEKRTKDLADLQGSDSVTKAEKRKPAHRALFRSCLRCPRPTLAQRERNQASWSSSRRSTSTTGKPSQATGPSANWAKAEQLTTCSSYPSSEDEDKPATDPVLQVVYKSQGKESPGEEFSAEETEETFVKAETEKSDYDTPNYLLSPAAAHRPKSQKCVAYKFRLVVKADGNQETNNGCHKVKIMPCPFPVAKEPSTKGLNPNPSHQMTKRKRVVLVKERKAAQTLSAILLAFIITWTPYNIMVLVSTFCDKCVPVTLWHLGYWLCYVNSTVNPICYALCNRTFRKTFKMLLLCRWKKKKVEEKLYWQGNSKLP
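Assay system: CHO-K1 hM5 cells. Also added: acetylcholine at EC20 concentration, added after compound. Dosing: 3 µM, single dose. Times: compound preincubation 140 s before EC20 acetylcholine addition. Signal: Fluo-8 calcium fluorescence. Measure: % activation relative to EC20 and EC100 ACh responses. Repeats: singlicate, one well per test compound.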
M5 antag: CHRM5 antagonism in calcium assay; P08912; CHO-hM5 cells, Fluo-8 calcium fluorescence, ACh EC80; inhibition, % at 3 µM; 360,000 tested, 0.59% active; AID 624040;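 active = inhibition above a per-plate cutoff, the mean of that plate's test compounds plus 3 SD, cut at about 27% in these data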;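 note: 0% = acetylcholine EC80 with DMSO and 100% = DMSO without agonist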
M4 antag: CHRM4 antagonism in calcium assay. inhibition, % at 3 µM. CHO-hM4 cells, ACh EC80, Fluo-8 calcium fluorescence. P08173. 360,000 tested, 0.73% active. AID 624125;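 active = inhibition above its plate's cutoff, the mean inhibition of sample wells plus 3 SD, cut at about 27% in these data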;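 note: 0% = acetylcholine EC80 with DMSO and 100% = DMSO without agonist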
CHRM4 PAM: CHRM4 positive allosteric modulation | CHO-K1 hM4/Gqi5, Fluo-8 calcium fluorescence, ACh EC20; 0% = ACh EC20, 100% = maximal ACh | activation, % at 3 µM | 360,000 tested, 0.4% active | AID 624126 | P08173;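 active = activation above its plate's cutoff, the mean activation of sample wells plus 3 SD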
CHRM4 agonist: CHRM4 agonism in calcium assay; P08173; CHO-K1 hM4/Gqi5, Fluo-8 calcium fluorescence; vehicle 0%, full acetylcholine response 100%; activation, % at 3 µM; 360,000 tested, 0.14% active; AID 624127;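 active = activation above the run mean over all test wells plus 3 SD, cut at about 32% in these data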;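 note: peak over basal fluorescence ratio per well then scaled between controls; 0% = DMSO wells and 100% = acetylcholine at EC100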
CHRM5 agonist: CHRM5 agonism in calcium assay; 360,000 tested, 0.19% active; P08912; AID 624037; activation, % at 3 µM; CHO-K1 hM5 cells, Fluo-8 calcium fluorescence; 0% DMSO wells, 100% maximal acetylcholine response;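 active = activation above the run's mean over test compounds plus 3 SD, cut at about 23% in these data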;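 note: signal is peak over basal fluorescence ratio across the kinetic read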
The depositor's hits bear a star.

How did COc1cccc2c1C(=O)c1c(O)c3c(c(O)c1C2=O)C[C@@](O)(C(=O)CO)C[C@@H]3O[C@H]1C[C@H](N)[C@H](O)[C@H](C)O1 do in these assays?
M5 PAM: -11; M5 antag: 15; M4 antag: 6; CHRM4 PAM: -7; CHRM4 agonist: 15; CHRM5 agonist: 8

What do the screens show for `O=C(Nc1ccccc1)c1cc(C2COCCN2C(=O)C2CC2)on1` (stereo unspecified)?
M5 PAM: -1; M5 antag: 0; M4 antag: 7; CHRM4 PAM: -5; CHRM4 agonist: 1; CHRM5 agonist: 1

How did Cc1cccc(C)c1NC(=O)C1CCCN(CCCc2ccccc2)C1 (stereo unspecified) do in these assays?
M5 PAM: -34; M5 antag: 22; M4 antag: 83*; CHRM4 PAM: -25; CHRM4 agonist: 2; CHRM5 agonist: -11

Results for O=C1NC(=S)S/C1=C\C=C\c1ccc([N+](=O)[O-])o1 ?
M5 PAM: -10; M5 antag: 48*; M4 antag: 68*; CHRM4 PAM: -20; CHRM4 agonist: 22; CHRM5 agonist: 26*

Results for Cc1nc(-c2cc(-c3ccc(Cl)cc3)no2)cs1 ?
M5 PAM: 4; M5 antag: 2; M4 antag: 0; CHRM4 PAM: 1; CHRM4 agonist: 1; CHRM5 agonist: 0

How did O=C(COC(=O)CCC(=O)c1cccs1)Nc1cccc(S(=O)(=O)N2CCOCC2)c1 do in these assays?
M5 PAM: -2; M5 antag: -5; M4 antag: -6; CHRM4 PAM: -1; CHRM4 agonist: 4; CHRM5 agonist: -2

What do the screens show for `CCOC(=O)Cc1csc(SCC(=O)NC2CCC(C)CC2)n1` (stereo unspecified)?
M5 PAM: -1; M5 antag: -7; M4 antag: -26; CHRM4 PAM: 20*; CHRM4 agonist: 2; CHRM5 agonist: -2

Results for CCOC(=O)c1c(NC(=O)C(C)N2CCN(C(=O)c3ccco3)CC2)sc2c1CCCC2 (stereo unspecified) ?
M5 PAM: 6; M5 antag: -9; M4 antag: 49*; CHRM4 PAM: -32; CHRM4 agonist: 41*; CHRM5 agonist: 27*

How did COc1cccc(-n2c(SCC(=O)NCc3ccco3)nnc2-c2c[nH]c3ccccc23)c1 do in these assays?
M5 PAM: -3; M5 antag: 3; M4 antag: -16; CHRM4 PAM: 9; CHRM4 agonist: 0; CHRM5 agonist: 0

Results for COc1ccc(C(CNc2ncnc3sc(C)c(C)c23)N(C)C)cc1 (stereo unspecified) ?
M5 PAM: -15; M5 antag: 16; M4 antag: -9; CHRM4 PAM: -15; CHRM4 agonist: 4; CHRM5 agonist: -7

How did COc1ccc(C(=O)Oc2ccc3oc(=O)sc3c2)cc1 do in these assays?
M5 PAM: -1; M5 antag: 9; M4 antag: 58*; CHRM4 PAM: -23; CHRM4 agonist: 5; CHRM5 agonist: 1

What do the screens show for `Cc1ccc(-n2c(SCC(N)=O)nc(O)cc2=O)cc1`?
M5 PAM: -3; M5 antag: 4; M4 antag: 4; CHRM4 PAM: -1; CHRM4 agonist: 1; CHRM5 agonist: 1

What do the screens show for `COc1ccc(C2Nc3cc(OC)ccc3-n3cccc32)cc1` (stereo unspecified)?
M5 PAM: 13; M5 antag: 4; M4 antag: -19; CHRM4 PAM: 17*; CHRM4 agonist: 2; CHRM5 agonist: 2

Results for O=C(CC1C(=O)NCCN1Cc1cccc(F)c1)NCCCN1CCCC1=O (stereo unspecified) ?
M5 PAM: 13; M5 antag: -17; M4 antag: -3; CHRM4 PAM: 4; CHRM4 agonist: 1; CHRM5 agonist: -1

Results for COc1ccc(NC(=O)CSc2nc3ccsc3c(=O)n2CCC(=O)O)cc1 ?
M5 PAM: -3; M5 antag: 5; M4 antag: -2; CHRM4 PAM: 5; CHRM4 agonist: 0; CHRM5 agonist: 0

Results for O=S1(=O)CC(N2CCC(Cc3ccccc3)CC2)CN1C1CCCC1 (stereo unspecified) ?
M5 PAM: -3; M5 antag: -5; M4 antag: 0; CHRM4 PAM: -8; CHRM4 agonist: 6; CHRM5 agonist: 5

How did NC(=O)c1nnn(-c2cccc(C(F)(F)F)c2)c1-c1ccccc1 do in these assays?
M5 PAM: -2; M5 antag: 8; M4 antag: -6; CHRM4 PAM: 4; CHRM4 agonist: 1; CHRM5 agonist: -5

Results for Cn1c(N)c(N2CCCCC2)c(=O)n(CC(=O)Nc2ccc(Cl)c(Cl)c2)c1=O ?
M5 PAM: 19*; M5 antag: -4; M4 antag: 3; CHRM4 PAM: 24; CHRM4 agonist: 0; CHRM5 agonist: 6

Results for COc1cc(/C=C(\C#N)c2nc3ccccc3o2)ccc1O ?
M5 PAM: -24; M5 antag: 46*; M4 antag: 20; CHRM4 PAM: -23; CHRM4 agonist: 30; CHRM5 agonist: 53*

What do the screens show for `CCNc1ccc2noc3c2c1C(=O)c1ccccc1-3`?
M5 PAM: -16; M5 antag: 38*; M4 antag: 24; CHRM4 PAM: -22; CHRM4 agonist: 46*; CHRM5 agonist: 37*

Results for O=C1C2CSCN2C(=O)CN1CCCN1CCN(C(c2ccccc2)c2ccccc2)CC1 (stereo unspecified) ?
M5 PAM: -19; M5 antag: 21; M4 antag: 32*; CHRM4 PAM: -16; CHRM4 agonist: 1; CHRM5 agonist: -10

How did O=C(COC(=O)c1ccco1)NC1CCCc2ccccc21 (stereo unspecified) do in these assays?
M5 PAM: -6; M5 antag: 3; M4 antag: 12; CHRM4 PAM: 2; CHRM4 agonist: 1; CHRM5 agonist: 0

Results for N#CC1=C(N2CCCCC2)c2cc3c(n2C1=O)CCCC3 ?
M5 PAM: -3; M5 antag: 13; M4 antag: 31*; CHRM4 PAM: -19; CHRM4 agonist: 2; CHRM5 agonist: -5

How did Cc1ccc2nc(C(C)(C)C)c(Cc3cccc(Cl)c3)n2c1 do in these assays?
M5 PAM: -22; M5 antag: 20; M4 antag: 27*; CHRM4 PAM: -15; CHRM4 agonist: -2; CHRM5 agonist: -8

Results for O=C(N/N=C/c1ccco1)c1cc([N+](=O)[O-])cc([N+](=O)[O-])c1 ?
M5 PAM: 6; M5 antag: 3; M4 antag: -1; CHRM4 PAM: 12; CHRM4 agonist: 1; CHRM5 agonist: -2
